According to ChEMBL document CHEMBL1122326, “Nonsteroidal antiinflammatory agents. 2. [(Heteroarylamino)phenyl]alkanoic acids” (J Med Chem, 1983):

Assays:
Rattus norvegicus [1] = assay: Evaluated for the UD50 value by gastric ulcer assay in rats on peroral administration of dose; value may range from 368-807; type: functional, Stomach
Outline: (§1)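 Male Wistar rats fasted for 24 h were given a single oral dose in 0.5% aqueous tragacanth and killed 6 h later. Stomachs were inspected macroscopically. UD50 is the dose producing ulcers in 50% of rats, taken from each compound's regression line.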

[2] = Evaluated for the acute lethal toxicity in mice on peroral administration of dose; value may range from 430 to 1236; type: organism-based; conditions: mouse, in vivo, po
Outline: (§2)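 Single oral dose, in 0.5% aqueous tragacanth, given to male Std:ddY mice. LD50 was derived from mortality over 7 days.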

[3] = Ratio between UD50 and ED50 in carrageenan paw edema was determined; type: functional
Outline: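 Gastric UD50 (fasted male Wistar rats, single oral dose, stomach scored macroscopically at 6 h) was divided by oral CPE ED50 (male Wistar rats, paw carrageenin, ≥25% inhibition at 3 h, Litchfield-Wilcoxon).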

Rattus norvegicus [4] = assay: ED50 value was evaluated for antiinflammatory activity by carrageenan-induced rat paw edema method (CPE) on peroral administration; type: functional; conditions: po
Outline: (§3)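 Male Wistar rats, 5 to 10 per dose, 4 to 5 doses per drug, given orally in 0.5% aqueous tragacanth. Edema was induced by subcutaneous carrageenin into the left hind paw. A rat counted as positive at ≥25% inhibition versus vehicle at 3 h. ED50 with 95% confidence limits was calculated by Litchfield-Wilcoxon, after a screen at 80 mg/kg.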

Mus musculus [5] = assay: ED50 value was evaluated for analgesic activity by phenylquinone -induced writhing test in mice on peroral administration; type: functional; conditions: po
Outline: (§4)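 Female ddN mice, 5 to 15 per dose, given drug orally in 0.5% aqueous tragacanth. Writhing was induced by ip phenylquinone (0.03%), and writhes were counted over 15 min.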

Rattus norvegicus [6] = assay: ED50 value was evaluated for antiinflammatory activity by carrageenan-induced rat paw edema method (CPE) on peroral administration; value may range from 7.05 to 37.13; type: functional; conditions: po; outline: as §3
Rattus norvegicus [7] = assay: ED50 value was evaluated for antiinflammatory activity by carrageenan-induced rat paw edema method (CPE) on peroral administration; value may range from 3.87 to 25.90; type: functional; conditions: po; outline: as §3
Rattus norvegicus [8] = assay: Evaluated for the UD50 value by gastric ulcer assay in rats on peroral administration of dose; type: functional, Stomach; outline: as §1
[9] = Evaluated for the acute lethal toxicity in mice on peroral administration of dose; value may range from 1539 to 2362; type: organism-based; conditions: mouse, in vivo, po; outline: as §2
Mus musculus [10] = assay: ED50 value was evaluated for analgesic activity by phenylquinone-induced writhing test in mice on peroral administration; type: functional; conditions: po; outline: as §4
Rattus norvegicus [11] = assay: ED50 value was evaluated for antiinflammatory activity by carrageenan-induced rat paw edema method (CPE) on peroral administration; value may range from 12.71 to 51.24; type: functional; conditions: po; outline: as §3
Mus musculus [12] = assay: ED50 value was evaluated for analgesic activity by phenylquinone -induced writhing test in ddN strain mice on peroral administration; value ranges from 32.7-76.20; type: functional; conditions: po
Rattus norvegicus [13] = assay: Evaluated for the UD50 value by gastric ulcer assay in rats on peroral administration of dose; value ranges from 82.3-182; type: functional, Stomach; outline: as §1
Mus musculus [14] = assay: ED50 value was evaluated for analgesic activity by phenylquinone -induced writhing test in mice on peroral administration; value may range from 35.3 to 283; type: functional; conditions: po; outline: as §4
Rattus norvegicus [15] = assay: ED50 value was evaluated for antiinflammatory activity by carrageenan-induced rat paw edema method (CPE) on peroral administration; value may range from 50.5 to 120.0; type: functional; conditions: po; outline: as §3
Mus musculus [16] = assay: ED50 value was evaluated for analgesic activity by phenylquinone -induced writhing test in mice on peroral administration; value may range from 20.6 to 66.0; type: functional; conditions: po; outline: as §4
Rattus norvegicus [17] = assay: ED50 value was evaluated for antiinflammatory activity by carrageenan-induced rat paw edema method (CPE) on peroral administration; value may range from 39.61 to 80.81; type: functional; conditions: po; outline: as §3

| SMILES | ED50 (Rattus norvegicus [4]) | ED50 (Mus musculus [5]) | other results |
| --- | --- | --- | --- |
| CC(C(=O)O)c1ccc(Nc2ccccn2)c(Cl)c1 (stereo not drawn) | – | – | UD50 (Rattus norvegicus [1]): 545 mg/kg; LD50 [2]: 729 mg/kg; Ratio [3]: 41.6 |
| Cc1ccnc(Nc2ccc(C(C)C(=O)O)cc2)c1 (stereo not drawn) | > 80 mg/kg | > 100 mg/kg | – |
| O=C(O)Cc1ccc(Nc2ccccn2)cc1 | – | > 100 mg/kg | ED50 (Rattus norvegicus [6]): 15.8 mg/kg |
| CC(C(=O)O)c1ccc(Nc2ccncc2)cc1 (stereo not drawn) | > 80 mg/kg | ≥ 100 mg/kg | – |
| CC(C(=O)O)c1ccc(Nc2ccccn2)cc1 (stereo not drawn) | – | – | ED50 (Rattus norvegicus [7]): 10 mg/kg; UD50 (Rattus norvegicus [8]): >640 mg/kg; LD50 [9]: 1910 mg/kg; Ratio [3]: > 64 |
| CC(C(=O)O)c1ccc(Nc2ccccn2)cc1Cl (stereo not drawn) | ≥ 80 mg/kg | ≥ 100 mg/kg | – |
| CSc1nccc(Nc2ccc(CC(=O)O)cc2)n1 | > 80 mg/kg | – | ED50 (Mus musculus [10]): > 100 mg/kg |
| CC(C(=O)O)c1ccc(Nc2ccccc2)cc1 (stereo not drawn) | – | > 100 mg/kg | ED50 (Rattus norvegicus [11]): 25.5 mg/kg |
| CC(C)Cc1ccc(C(C)C(=O)O)cc1 (stereo not drawn) [IBUPROFEN] | – | – | ED50 (Mus musculus [12]): 50 mg/kg; UD50 (Rattus norvegicus [13]): 124.6 mg/kg |
| Cc1cccnc1Nc1ccc(C(C)C(=O)O)cc1 (stereo not drawn) | ≥ 80 mg/kg | ≥ 100 mg/kg | – |
| O=C(O)Cc1cccc(Nc2ccccn2)c1 | > 80 mg/kg | ≥ 100 mg/kg | – |
| O=C(O)Cc1ccc(Nc2ccncc2)cc1 | > 80 mg/kg | – | – |
| O=C(O)Cc1ccc(Nc2ccc3ccccc3n2)cc1 | > 80 mg/kg | ≥ 100 mg/kg | – |
| CC(C(=O)O)c1ccc(Nc2ccc(Br)cn2)cc1 (stereo not drawn) | ≥ 80 mg/kg | – | ED50 (Mus musculus [14]): 100 mg/kg |
| CC(C(=O)O)c1cccc(Nc2ccccn2)c1 (stereo not drawn) | – | > 100 mg/kg | ED50 (Rattus norvegicus [15]): 77.9 mg/kg |
| Cc1cc(C(C)C(=O)O)ccc1Nc1ccccn1 (stereo not drawn) | 16.8 mg/kg | – | ED50 (Mus musculus [16]): 36.9 mg/kg |
| Cc1ccc(Nc2ccc(C(C)C(=O)O)cc2)nc1 (stereo not drawn) | ≥ 80 mg/kg | ≥ 100 mg/kg | – |
| Cc1cccc(Nc2ccc(C(C)C(=O)O)cc2)n1 (stereo not drawn) | > 80 mg/kg | > 100 mg/kg | – |
| CC(C(=O)O)c1ccc(Nc2ccc(Cl)cn2)cc1 (stereo not drawn) | ≥ 80 mg/kg | ≥ 100 mg/kg | – |
| CC(C(=O)O)c1ccc(Nc2ccc3ccccc3n2)cc1 (stereo not drawn) | > 80 mg/kg | ≥ 100 mg/kg | – |
| CC(C(=O)O)c1ccc(Nc2ccc([N+](=O)[O-])cn2)cc1 (stereo not drawn) | – | ≥ 100 mg/kg | ED50 (Rattus norvegicus [17]): 56.6 mg/kg |
| Cc1cc(Nc2ccc(C(C)C(=O)O)cc2)ncn1 (stereo not drawn) | > 80 mg/kg | ≥ 100 mg/kg | – |
| Cc1cc(Nc2ccc(CC(=O)O)cc2)ncn1 | > 80 mg/kg | > 100 mg/kg | – |
